Activity calls are given as the source filed them. The calls are words filed in the database; no cut-off is given here.
Tests used:
[1] = biological target: Platelet-derived growth factor receptor alpha (Homo sapiens) (UniProt P16234); assay: Inhibition of PDGFRalpha phosphorylation in human EOL-1 cells after 90 mins by Western blot analysis; assay type: cell-based; conditions: EOL1
Procedure, shortened: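 EOL-1 cells (FIP1L1-PDGFRA, RPMI/10% FBS) treated 90 min with increasing compound doses. Lysed in lysis buffer with 1 mM NaVO4 and protease inhibitors, reduced, and run on Bis-Tris 4–12% gels. Western blot for phospho-PDGFRα and phospho-STAT5, with total PDGFRα and STAT5 as loading controls.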

[2] = biological target: Proto-oncogene tyrosine-protein kinase ROS (Homo sapiens) (UniProt P08922); assay: Inhibition of ROS1 (unknown origin) transfected in mouse Ba/F3 cells up to 1 uM; assay type: cell-based; conditions: BaF3
Sequence of Proto-oncogene tyrosine-protein kinase ROS (Homo sapiens) (P08922 whole entry): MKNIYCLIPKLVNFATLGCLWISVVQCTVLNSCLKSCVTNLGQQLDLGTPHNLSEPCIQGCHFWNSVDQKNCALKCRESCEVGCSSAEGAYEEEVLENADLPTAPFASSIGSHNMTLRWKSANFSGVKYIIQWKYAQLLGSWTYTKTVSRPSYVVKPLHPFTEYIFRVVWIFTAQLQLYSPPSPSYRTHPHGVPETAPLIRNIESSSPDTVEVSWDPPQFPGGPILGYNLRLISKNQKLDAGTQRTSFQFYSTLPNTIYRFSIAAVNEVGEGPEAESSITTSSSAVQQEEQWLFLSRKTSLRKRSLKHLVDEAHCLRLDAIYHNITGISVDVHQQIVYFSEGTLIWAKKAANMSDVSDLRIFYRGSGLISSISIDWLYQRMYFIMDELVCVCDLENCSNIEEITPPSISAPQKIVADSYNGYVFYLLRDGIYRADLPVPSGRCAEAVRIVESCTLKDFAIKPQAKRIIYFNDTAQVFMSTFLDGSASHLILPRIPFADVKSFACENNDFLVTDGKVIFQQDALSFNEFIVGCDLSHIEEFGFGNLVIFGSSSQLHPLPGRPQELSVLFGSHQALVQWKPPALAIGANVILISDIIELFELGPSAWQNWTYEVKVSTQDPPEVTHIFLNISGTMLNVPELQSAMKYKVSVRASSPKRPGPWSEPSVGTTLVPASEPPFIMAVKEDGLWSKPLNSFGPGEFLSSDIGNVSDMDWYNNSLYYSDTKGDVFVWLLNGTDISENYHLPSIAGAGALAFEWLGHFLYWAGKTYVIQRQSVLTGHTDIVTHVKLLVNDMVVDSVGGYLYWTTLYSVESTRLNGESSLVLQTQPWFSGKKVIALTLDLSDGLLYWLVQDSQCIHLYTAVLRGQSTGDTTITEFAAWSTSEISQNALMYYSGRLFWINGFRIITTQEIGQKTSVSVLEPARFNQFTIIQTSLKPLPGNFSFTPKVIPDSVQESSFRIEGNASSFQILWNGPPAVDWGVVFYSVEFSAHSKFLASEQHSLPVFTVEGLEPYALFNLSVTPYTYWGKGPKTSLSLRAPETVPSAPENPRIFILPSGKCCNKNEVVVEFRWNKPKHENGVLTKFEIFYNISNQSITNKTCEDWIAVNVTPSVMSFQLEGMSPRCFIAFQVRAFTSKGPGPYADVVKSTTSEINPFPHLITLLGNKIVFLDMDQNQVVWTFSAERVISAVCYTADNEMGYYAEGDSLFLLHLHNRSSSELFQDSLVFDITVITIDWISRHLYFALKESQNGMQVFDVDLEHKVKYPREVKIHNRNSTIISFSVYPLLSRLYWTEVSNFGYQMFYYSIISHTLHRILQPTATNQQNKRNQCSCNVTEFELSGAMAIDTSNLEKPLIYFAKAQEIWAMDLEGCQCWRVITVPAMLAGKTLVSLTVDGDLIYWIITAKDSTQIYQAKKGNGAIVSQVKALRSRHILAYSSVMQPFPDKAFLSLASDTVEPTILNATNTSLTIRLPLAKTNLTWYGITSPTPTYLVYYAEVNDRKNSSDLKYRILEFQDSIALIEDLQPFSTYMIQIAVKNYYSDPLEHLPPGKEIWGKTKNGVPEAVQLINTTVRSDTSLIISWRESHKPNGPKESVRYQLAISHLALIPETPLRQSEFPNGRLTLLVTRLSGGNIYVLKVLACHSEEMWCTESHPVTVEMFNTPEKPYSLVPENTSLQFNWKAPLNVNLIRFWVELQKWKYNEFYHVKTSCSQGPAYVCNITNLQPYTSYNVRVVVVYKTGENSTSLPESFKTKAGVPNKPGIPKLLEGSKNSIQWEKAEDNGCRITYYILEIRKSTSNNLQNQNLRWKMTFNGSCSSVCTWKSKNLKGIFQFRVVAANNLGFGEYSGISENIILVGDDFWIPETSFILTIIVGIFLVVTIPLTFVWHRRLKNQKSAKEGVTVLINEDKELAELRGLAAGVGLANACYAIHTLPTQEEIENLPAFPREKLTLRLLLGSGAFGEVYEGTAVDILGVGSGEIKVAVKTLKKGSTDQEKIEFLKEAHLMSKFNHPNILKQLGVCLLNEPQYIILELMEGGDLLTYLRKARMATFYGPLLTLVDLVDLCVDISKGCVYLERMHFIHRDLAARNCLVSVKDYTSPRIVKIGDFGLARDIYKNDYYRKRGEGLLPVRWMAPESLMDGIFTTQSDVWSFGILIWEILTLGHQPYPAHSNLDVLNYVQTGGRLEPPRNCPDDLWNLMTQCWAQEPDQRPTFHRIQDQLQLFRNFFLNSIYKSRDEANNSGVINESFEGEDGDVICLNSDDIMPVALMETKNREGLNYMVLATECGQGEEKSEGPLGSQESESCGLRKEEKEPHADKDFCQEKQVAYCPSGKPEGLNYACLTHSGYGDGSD

[3] = biological target: T1, Ephrin type-A receptor 8 (Homo sapiens) (UniProt P29322); assay: Inhibition of EPHA8 (unknown origin) transfected in mouse Ba/F3 cells up to 1 uM; assay type: cell-based; conditions: BaF3
T1 sequence (whole entry): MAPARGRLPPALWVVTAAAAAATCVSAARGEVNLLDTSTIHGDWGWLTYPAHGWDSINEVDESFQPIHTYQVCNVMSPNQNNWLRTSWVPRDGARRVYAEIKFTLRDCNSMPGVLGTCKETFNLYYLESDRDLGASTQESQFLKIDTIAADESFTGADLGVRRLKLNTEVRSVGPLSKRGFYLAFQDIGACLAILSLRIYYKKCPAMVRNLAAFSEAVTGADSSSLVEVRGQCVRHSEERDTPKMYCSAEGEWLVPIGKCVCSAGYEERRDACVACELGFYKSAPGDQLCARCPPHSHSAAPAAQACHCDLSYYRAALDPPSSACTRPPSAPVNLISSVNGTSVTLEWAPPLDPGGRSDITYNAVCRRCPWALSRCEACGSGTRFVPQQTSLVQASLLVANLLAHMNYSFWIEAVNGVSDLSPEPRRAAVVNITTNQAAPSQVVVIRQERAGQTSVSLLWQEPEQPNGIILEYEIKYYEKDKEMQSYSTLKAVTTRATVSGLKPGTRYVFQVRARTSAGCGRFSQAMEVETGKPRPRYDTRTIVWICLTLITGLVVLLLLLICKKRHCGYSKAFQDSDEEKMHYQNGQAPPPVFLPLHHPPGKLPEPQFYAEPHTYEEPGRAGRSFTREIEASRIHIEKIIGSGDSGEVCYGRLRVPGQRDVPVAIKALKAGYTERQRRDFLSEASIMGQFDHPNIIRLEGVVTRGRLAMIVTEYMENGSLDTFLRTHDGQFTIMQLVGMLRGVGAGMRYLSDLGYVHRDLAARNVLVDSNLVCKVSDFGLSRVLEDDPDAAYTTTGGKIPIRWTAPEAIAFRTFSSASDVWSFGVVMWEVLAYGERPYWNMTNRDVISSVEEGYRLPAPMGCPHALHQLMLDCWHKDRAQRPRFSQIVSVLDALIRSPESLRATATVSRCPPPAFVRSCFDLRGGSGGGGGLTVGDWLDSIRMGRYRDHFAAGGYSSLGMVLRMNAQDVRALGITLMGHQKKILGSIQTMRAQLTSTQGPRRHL

[4] = biological target: Ephrin type-A receptor 5 (Homo sapiens) (UniProt P54756); assay: Inhibition of EPHA5 (unknown origin) transfected in mouse Ba/F3 cells up to 1 uM; assay type: cell-based; conditions: BaF3
Sequence of Ephrin type-A receptor 5 (Homo sapiens) (P54756 whole entry): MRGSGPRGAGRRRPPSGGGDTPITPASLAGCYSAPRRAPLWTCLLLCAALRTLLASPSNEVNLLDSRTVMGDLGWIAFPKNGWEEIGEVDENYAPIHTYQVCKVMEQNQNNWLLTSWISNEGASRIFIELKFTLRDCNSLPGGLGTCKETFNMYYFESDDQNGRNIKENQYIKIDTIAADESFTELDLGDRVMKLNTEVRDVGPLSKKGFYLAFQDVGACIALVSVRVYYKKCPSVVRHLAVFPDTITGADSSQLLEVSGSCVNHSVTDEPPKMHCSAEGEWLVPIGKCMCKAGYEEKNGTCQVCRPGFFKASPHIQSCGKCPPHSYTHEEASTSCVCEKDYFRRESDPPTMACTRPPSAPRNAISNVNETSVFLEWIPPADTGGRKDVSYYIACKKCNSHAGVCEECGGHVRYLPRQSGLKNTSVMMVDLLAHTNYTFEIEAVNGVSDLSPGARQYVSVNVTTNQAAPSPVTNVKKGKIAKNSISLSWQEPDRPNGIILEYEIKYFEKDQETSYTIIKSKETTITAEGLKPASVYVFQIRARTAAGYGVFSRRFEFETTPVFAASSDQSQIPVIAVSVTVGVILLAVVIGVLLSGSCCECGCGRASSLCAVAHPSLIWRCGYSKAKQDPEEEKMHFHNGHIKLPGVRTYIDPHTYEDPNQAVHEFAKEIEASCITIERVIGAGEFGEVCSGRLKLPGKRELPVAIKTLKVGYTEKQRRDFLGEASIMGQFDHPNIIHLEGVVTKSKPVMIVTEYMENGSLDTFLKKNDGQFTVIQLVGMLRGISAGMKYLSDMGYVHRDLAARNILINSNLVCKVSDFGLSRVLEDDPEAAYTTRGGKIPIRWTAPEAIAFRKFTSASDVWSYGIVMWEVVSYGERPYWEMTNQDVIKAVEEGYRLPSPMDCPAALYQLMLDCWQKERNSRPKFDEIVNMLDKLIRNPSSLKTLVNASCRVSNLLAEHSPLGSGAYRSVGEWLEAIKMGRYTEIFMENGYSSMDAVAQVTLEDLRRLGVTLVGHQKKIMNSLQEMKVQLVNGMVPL

[5] = biological target: Tyrosine-protein kinase ABL2 (Homo sapiens) (UniProt P42684); assay: Inhibition of ABL2 (unknown origin) transfected in mouse Ba/F3 cells up to 1 uM; assay type: cell-based; conditions: BaF3
[6] = biological target: T2, Receptor-type tyrosine-protein kinase FLT3 (Mus musculus) (UniProt Q00342); assay: Inhibition of FLT3 phosphorylation in mouse Ba/F3 cells transfected with FLT3-ITD at 50 nM after 90 mins by Western blot analysis; assay type: cell-based; conditions: BaF3
T2 sequence (whole entry): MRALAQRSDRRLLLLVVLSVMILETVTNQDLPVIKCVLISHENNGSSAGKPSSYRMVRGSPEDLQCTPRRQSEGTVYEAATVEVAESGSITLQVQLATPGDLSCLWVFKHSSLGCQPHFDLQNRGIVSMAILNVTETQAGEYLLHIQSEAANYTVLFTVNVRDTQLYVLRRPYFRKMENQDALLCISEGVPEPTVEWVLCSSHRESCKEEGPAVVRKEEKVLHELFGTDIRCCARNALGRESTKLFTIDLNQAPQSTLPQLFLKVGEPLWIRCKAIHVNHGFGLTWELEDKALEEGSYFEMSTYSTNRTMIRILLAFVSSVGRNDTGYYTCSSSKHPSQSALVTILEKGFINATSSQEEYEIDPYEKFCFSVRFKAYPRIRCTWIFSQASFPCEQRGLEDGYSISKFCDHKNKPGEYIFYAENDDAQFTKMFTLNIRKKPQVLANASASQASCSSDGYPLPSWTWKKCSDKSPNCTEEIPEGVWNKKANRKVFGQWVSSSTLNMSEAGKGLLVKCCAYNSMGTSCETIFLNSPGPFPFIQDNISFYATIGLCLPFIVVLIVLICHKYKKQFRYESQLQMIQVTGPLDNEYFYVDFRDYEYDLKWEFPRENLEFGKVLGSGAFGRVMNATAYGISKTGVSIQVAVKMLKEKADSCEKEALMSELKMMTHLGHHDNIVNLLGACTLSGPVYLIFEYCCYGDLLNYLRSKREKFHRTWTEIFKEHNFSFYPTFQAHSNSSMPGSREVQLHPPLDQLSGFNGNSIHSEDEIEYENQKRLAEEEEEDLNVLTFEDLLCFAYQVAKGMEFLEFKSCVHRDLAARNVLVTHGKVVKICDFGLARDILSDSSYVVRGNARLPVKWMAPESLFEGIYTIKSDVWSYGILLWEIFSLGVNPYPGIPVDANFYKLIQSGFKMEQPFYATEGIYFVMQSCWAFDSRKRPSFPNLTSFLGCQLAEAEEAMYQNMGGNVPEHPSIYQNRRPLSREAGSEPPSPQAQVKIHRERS
Procedure, shortened: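 Ba/F3-FLT3-ITD cells were treated for 90 min with increasing doses. They were lysed in buffer with 1 mM NaVO4 and protease inhibitors, then reduced and run on Bis-Tris 4–12% gels for Western blot. Phospho-FLT3 and phospho-STAT5 were detected, with total FLT3 and STAT5 as loading controls.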

KG-1 = assay: Cytotoxicity against human KG1 cells after 24 hrs by plate reader analysis; assay type: functional, cell-based; conditions: KG-1, 24 h
Procedure, shortened: (§1)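 Cells in RPMI 1640 with 10% FBS at 37 °C and 5% CO2 were seeded at 100,000 cells/ml. They were treated for 24 h at 8 concentrations (50–6400 nM), each in triplicate, with DMSO as negative control. Viable cells were measured by ATP-lite luminescence, and EC50 was taken from dose–response curves.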

MOLM-13 = assay: Cytotoxicity against human MOLM13 cells after 24 hrs by plate reader analysis; assay type: functional, cell-based; conditions: MOLM-13, 24 h; procedure, shortened: as §1

Sequence of Platelet-derived growth factor receptor alpha (Homo sapiens) (P16234 whole entry): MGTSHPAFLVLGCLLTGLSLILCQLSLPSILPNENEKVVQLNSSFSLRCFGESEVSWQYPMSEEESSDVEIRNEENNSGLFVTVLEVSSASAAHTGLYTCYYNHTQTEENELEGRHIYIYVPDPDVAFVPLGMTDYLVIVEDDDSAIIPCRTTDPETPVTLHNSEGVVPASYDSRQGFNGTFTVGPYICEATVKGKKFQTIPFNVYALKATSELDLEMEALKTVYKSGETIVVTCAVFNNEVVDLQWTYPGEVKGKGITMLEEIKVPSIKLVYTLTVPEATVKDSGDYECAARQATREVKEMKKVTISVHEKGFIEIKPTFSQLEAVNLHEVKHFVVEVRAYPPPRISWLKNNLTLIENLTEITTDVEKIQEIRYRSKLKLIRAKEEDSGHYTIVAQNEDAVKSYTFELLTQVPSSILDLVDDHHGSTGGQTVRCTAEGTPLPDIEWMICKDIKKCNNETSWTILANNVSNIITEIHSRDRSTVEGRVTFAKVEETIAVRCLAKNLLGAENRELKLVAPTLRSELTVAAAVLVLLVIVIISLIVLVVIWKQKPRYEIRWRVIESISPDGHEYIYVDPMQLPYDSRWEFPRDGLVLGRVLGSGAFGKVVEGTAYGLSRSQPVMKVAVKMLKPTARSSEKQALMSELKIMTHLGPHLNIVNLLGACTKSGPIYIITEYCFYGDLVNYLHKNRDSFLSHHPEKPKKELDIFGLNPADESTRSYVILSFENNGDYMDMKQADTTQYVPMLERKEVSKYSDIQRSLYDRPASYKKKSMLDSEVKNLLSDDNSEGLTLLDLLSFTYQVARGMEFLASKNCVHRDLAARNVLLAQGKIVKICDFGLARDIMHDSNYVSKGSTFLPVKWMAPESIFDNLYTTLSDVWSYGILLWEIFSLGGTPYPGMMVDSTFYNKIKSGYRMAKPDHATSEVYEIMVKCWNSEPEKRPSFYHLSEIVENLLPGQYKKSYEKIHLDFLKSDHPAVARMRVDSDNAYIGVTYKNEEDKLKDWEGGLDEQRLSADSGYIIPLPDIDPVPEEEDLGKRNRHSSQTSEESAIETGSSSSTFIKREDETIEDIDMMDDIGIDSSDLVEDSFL

Cc1ccc(-c2cc(NC(=O)c3ccc(F)cc3)[nH]n2)cc1
inhibition [1]: inactive

Fc1ccc(-c2n[nH]cc2-c2ccncc2)cc1Cl
inhibition [2]: inactive
inhibition [3]: inactive
inhibition [4]: inactive
inhibition [5]: inactive

COc1ccc(C(=O)Nc2cc(-c3ccccc3)[nH]n2)cc1
inhibition [6]: Active
EC50 (KG-1): 15 µM
EC50 (MOLM-13): 0.292 µM

From ChEMBL document CHEMBL2390926, “Identification of novel FLT3 kinase inhibitors” (Eur J Med Chem, 2013)
